Source: PubChem (several laboratories)
GAA850 FXN act: FXN promoter activators, primary screen, cell-based, luciferase luminescence, HEK293 lucGAA850; HEK293 lucGAA850 FXN promoter luciferase reporter, 24 h; percent of 10 µM SAHA response; activation, % at 6 µM; 360,000 compounds, 0.56% hits; AID 540364, 2011;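 active = activation above the average of all compounds screened plus 3 SD, cutoff fixed separately per campaign, cut at about 7.5% in these data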;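 note: 0% = DMSO wells and 100% = 10 µM SAHA wells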
SR-BI DiI inh: inhibitors of SR-BI mediated HDL lipid uptake, primary screen, ldlA[mSR-BI] cells, fluorescence, single point; ldlA[mSR-BI] CHO cells, DiI-HDL uptake fluorescence, 3 h; inhibition, % at 12.5 µM; 320,000 compounds, 0.96% hits;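 active = mean replicate inhibition of at least 70% and a set share of replicates each scoring 70 or more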;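 note: 0% = median of neutral control wells and 100% = median of positive control wells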
Target sequence (Q61009 whole entry, looked up): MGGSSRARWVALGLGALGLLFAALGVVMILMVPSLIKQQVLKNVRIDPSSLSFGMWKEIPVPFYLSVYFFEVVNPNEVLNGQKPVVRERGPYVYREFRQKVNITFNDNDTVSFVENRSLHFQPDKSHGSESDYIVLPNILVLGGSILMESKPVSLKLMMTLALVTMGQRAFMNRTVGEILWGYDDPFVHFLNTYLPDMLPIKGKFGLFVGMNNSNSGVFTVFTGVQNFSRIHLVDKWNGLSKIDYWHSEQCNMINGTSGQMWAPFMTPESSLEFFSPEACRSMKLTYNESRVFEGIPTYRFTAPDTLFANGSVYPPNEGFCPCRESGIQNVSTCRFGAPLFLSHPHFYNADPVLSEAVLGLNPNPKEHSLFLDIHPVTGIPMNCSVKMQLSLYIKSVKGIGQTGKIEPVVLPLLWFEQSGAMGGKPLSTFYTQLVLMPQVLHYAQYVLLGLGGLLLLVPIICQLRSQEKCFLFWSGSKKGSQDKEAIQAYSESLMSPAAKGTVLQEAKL
ABCB6 inh MLPCN: ABCB6 transporter inhibitors, primary screen, K562-ABCB6 cells, flow cytometry, MLPCN library. 360,000 compounds, 0.19% hits. K562-ABCB6 porphyrin accumulation, 1 h; hits give low values. AID 602162, 2011. fluorescence ratio to DMSO, % at 10 µM;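 active = fluorescence ratio to DMSO below 75%, the collection mean minus 3 SD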;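 note: signal is porphyrin accumulated inside mitochondria; 100% equals median channel fluorescence of DMSO control wells; lower ratio means ABCB6 inhibition with less porphyrin fluorescence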
HIF activator: HIF pathway transcriptional activators, primary screen, cell-based, U2OS HRE-luciferase, luminescence. activation, % at 7.5 µM (by protocol). 300,000 compounds, 0.32% hits. U2OS HRE-luciferase reporter; normalized: DMSO 0%, desferrioxamine 100%;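 active = mean activation of at least 10% of the iron chelator positive control signal, with at least half of replicates also reaching 10%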
AHR act: AHR activators, primary screen, cell-based, luminescence, luciferase reporter, human. Aryl hydrocarbon receptor (Homo sapiens), P35869. AHR-responsive luciferase reporter cells. activation, % at 5 µM. 320,000 compounds, 2.5% hits. AID 2796, 2010; in the data active = activation above about 47%;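 note: 0% = vehicle wells and 100% = reference agonist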
SR-BI uptake up: activators of SR-BI mediated DiI-HDL uptake, primary screen, ldlA[mSR-BI] CHO cells, DiI fluorescence | 3 h; 100 = double the neutral-control signal | activation, % at 12.5 µM | 320,000 compounds, 0.096% hits | AID 504775, 2011;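 active = mean replicate activation of at least 60% and every replicate at or above 60%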;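 note: 0% = median plate neutral-control signal and 100% = twice that signal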
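Test system: SR-BI-overexpressing, LDLR-lacking CHO cells; Also added: labelled HDL, 10 µg/mL; Measured by: bottom-read cell fluorescence after medium removal, ex 550/em 595 nm; Timing: 3 h uptake period with compound, 37 °C; Buffer or medium: F12, 0.5% BSA, 25 mM HEPES; Doses: single compound concentration, delivered by pin transfer.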
An asterisk follows results filed as active; nt = no result given. Rows were chosen to be rich in hits. Some 3.9% of all compounds tested hit in one or more screens of this group.

SMILES	GAA850 FXN act	SR-BI DiI inh	ABCB6 inh MLPCN	HIF activator	AHR act	SR-BI uptake up
COc1cccc(NC(=S)NNC(=O)c2ccccc2OC(F)F)c1	2.0	7.8	95.0	-0.1	3.1	-7.8
COCCNC(=O)CN1C(=O)CC(C)(C)S(=O)(=O)c2ccccc21	13.1*	-3.4	103.0	-0.3	-0.8	3.4
CC(C)(C)n1ncc2c(=O)n(CC(=O)NC3CCCCC3)cnc21	0.8	-6.6	108.0	2.0	8.2	6.6
O=c1ccc2ccc(O[C@@H]3O[C@H](CO[C@@H]4OC[C@](O)(CO)[C@H]4O)[C@@H](O)[C@H](O)[C@H]3O)cc2o1	-0.1	-12.4	95.0	nt	-0.7	12.4
O=C(NCc1ccccc1)C(=O)c1cn(CC(=O)N2CCOCC2)c2ccccc12	0.7	3.8	93.0	196.9*	-0.2	-3.8
Cc1cccc(-c2cc3nc(C)cc(NCCCn4ccnc4)n3n2)c1	2.0	3.0	89.0	0.2	48.2*	-3.0
COc1ccc(/C=N\NC(=O)c2ccccc2Br)cc1COc1ccccc1	-0.2	44.9	91.0	-0.2	6.7	-44.9
COc1ccc(Nc2ncnc3sc(-c4ccccc4)cc23)cc1OC	-2.2	93.1*	105.0	-0.3	38.4	-93.1
CCOCCCNC(=O)c1c[nH]c2ccc(OCC)cc2c1=O	0.9	0.8	92.0	-0.1	51.3*	-0.8
Cc1cc(C(=O)NN=Cc2c(C)[nH]c3ccccc23)c(C)o1	0.7	10.6	101.0	nt	57.2*	-10.6
CCOc1ccc(NC(=O)CN(C)C(=O)c2c(C)nn(-c3ccc(F)cc3)c2Cl)cc1OCC	-0.2	83.0*	93.0	0.2	3.7	-82.9
CCS(=O)(=O)Nc1cccc(-c2nc3cccnc3s2)c1	0.4	23.5	91.0	1.9	75.6*	-23.5
COc1ccc(C(=O)NC(=S)NNC(=O)c2ccccc2O)cc1	-1.6	88.6*	98.0	-0.4	6.6	-88.6
COc1ccc(CNC(=O)CN(C(=O)c2csnn2)c2cccc3c2CCCC3)cc1	-3.0	75.8*	99.0	-2.9	1.3	-75.8
CCOC(=O)c1c(NC(=O)c2ccccc2)sc2c(O)c(CN(CC)CC)ccc12	-0.5	-1.3	69.0*	-1.2	9.2	1.3
Cc1ccc(Nc2nc(C(=O)NCc3ccco3)cs2)cc1	4.7	11.5	96.0	0.7	52.4*	-11.5
COc1ccc(-c2ccc3oc(-c4ccc(OC)cc4)c(-c4cc(OC)c(OC)c(OC)c4)c3c2)cc1	-1.3	14.2	104.0	-0.6	-1.5	-14.2
c1ccc2sc(Sc3ncnc4sccc34)nc2c1	-4.5	0.0	92.0	0.0	49.0*	0.0
CC(=NCCc1c(C)[nH]c2ccc(OCc3ccccc3)cc12)C1=C(O)CC(c2ccccc2)CC1=O (centres undefined)	-1.0	57.6	95.0	0.3	77.4*	-57.6
CC1CN(C(=O)/C=C/c2ccccc2[N+](=O)[O-])CC(C)O1 (centres undefined)	0.5	9.5	99.0	0.3	20.4	-9.5
COc1ccc(C(=O)Nc2ccccn2)cc1	-0.5	-5.2	99.0	-1.0	1.6	5.2
COc1ccccc1-c1noc(CCC(=O)NC2CCCC2)n1	-0.1	3.5	97.0	-0.3	12.8	-3.5
Cc1ccc2nc(SCC(=O)NCc3cccs3)[nH]c2c1	0.3	14.3	97.0	-0.2	48.9*	-14.3
O=C(Nc1cc2c3c(c1)C1CCCC1CN3CC1CCCC21)c1ccccc1 (centres undefined)	-1.2	79.9*	99.0	-1.1	6.3	-79.9
O=CN1Cc2[nH]c3ccccc3c2N(c2ccc(Cl)cc2)C1=O	1.8	nt	102.0	0.1	65.4*	nt
SMILES	GAA850 FXN act	SR-BI DiI inh	ABCB6 inh MLPCN	HIF activator	AHR act	SR-BI uptake up
O=C(N/N=C/c1ccc(-c2cccc([N+](=O)[O-])c2)o1)c1ccccc1O	-0.2	22.9	96.0	-0.3	8.6	-22.9
Cc1nn2c(c1-c1ccccc1)NC1=C(C(=O)CCC1)C2c1ccccc1 (centres undefined)	-3.9	10.8	101.0	-0.1	-3.3	-10.8
COc1ccc(CCNC(=O)COC(=O)CCC(=O)c2ccc(F)cc2)cc1OC	1.6	-14.7	101.0	298.9*	1.1	14.7
Cc1ccc(C#N)c(SCCN2CCCCC2)n1	1.4	-13.9	102.0	-0.5	nt	13.9
Cc1oc(-c2ccc(Cl)cc2)cc1C(=O)/C(C#N)=C/Nc1cccc(OC(F)(F)F)c1	0.1	9.0	94.0	43.3*	46.4	-9.0
CCOc1cccc(CN2CCCC(C(=O)Nc3ccc(-c4ccn[nH]4)cc3)C2)c1O (centres undefined)	-8.5	5.3	99.0	0.3	6.9	-5.3
Cc1ccc(F)c(S(=O)(=O)NC(=O)C2(C)CCN2C(=O)c2ccc(C3CCCCC3)cc2)c1 (centres undefined)	0.8	nt	100.0	nt	nt	nt
COc1cccc(OC)c1C(=O)NNC(=O)c1ccccc1-n1cccc1	-2.4	4.6	106.0	0.7	6.6	-4.6
CC(=O)N(CC(C)(C)CC=C(C)C)c1ccccc1	nt	nt	nt	-0.1	-4.6	nt
Cc1ccc(NC(=O)CCC(=O)NNC(=O)COc2ccccc2)cc1C	0.5	4.1	105.0	-1.8	68.0*	-4.1
CCCN(CCC)c1nc(N)nc(-c2cc(Cl)ccc2OC)n1	3.7	81.6*	92.0	-0.3	19.8	-81.6
N#C/C(=N\Nc1ccccc1)C(N)=S	-1.7	1.4	94.0	-0.1	5.9	-1.4
CC1CC(C)(C)Nc2ccc(OC(=O)c3ccco3)cc21 (centres undefined)	4.7	-27.7	114.0	-1.1	-5.5	27.7
COc1ccc(CCNC(=O)CC2Nc3ccccc3NC2=O)cc1 (centres undefined)	0.0	34.8	97.0	0.2	29.4	-34.8
CCOC(=O)N1CCN(C(=O)C[C@@H]2C[C@@]3(C(=O)OCC)CCC=C3N(Cc3ccc4c(c3)OCO4)C2=O)CC1	nt	nt	100.0	nt	nt	nt
COc1ccc(/C(N)=N/OC(=O)C2CCCCC2)cc1OC	9.0*	8.2	101.0	2.4	0.7	-8.2
Cc1ccc(NC(=S)Nc2cccc3cnccc23)cc1C	2.1	75.0*	102.0	1.5	36.3	-75.0
O=C(COc1cccc2c1CCNC2=O)Nc1cccc(C(F)(F)F)c1	-0.4	10.0	102.0	0.1	6.6	-10.0
CCc1n[nH]c(=S)n1/N=C/c1cc(Br)c(O)c(OC)c1	3.0	nt	104.0	-0.7	5.4	nt
